From PubChem BioAssay
NPY-Y1 PAM-ag – potentiates or activates human NPY-Y1 receptor. NPY-Y1 expressing cells, potentiator/agonist activation. P25929. activation, % at 3.6 µM. AID 1304. actives 0.37% (n = 220,000); in the data active = activation above about 33%, passing the limit was not always enough;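 also: cells stimulated with NPY at EC10 then isoproterenol at EC100; 0% = low agonist plus stimulus and 100% = saturating agonist plus stimulus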
S1P4 ag – activates the human S1P4 receptor. O95977. S1P4-expressing cell line, agonist reporter assay. activation, % at 4.98 µM. actives 0.35% (n = 220,000); in the data active = activation above about 11%;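 also: 0% = DMSO vehicle and 100% = reference agonist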
Target sequence (O95977 whole entry, looked up): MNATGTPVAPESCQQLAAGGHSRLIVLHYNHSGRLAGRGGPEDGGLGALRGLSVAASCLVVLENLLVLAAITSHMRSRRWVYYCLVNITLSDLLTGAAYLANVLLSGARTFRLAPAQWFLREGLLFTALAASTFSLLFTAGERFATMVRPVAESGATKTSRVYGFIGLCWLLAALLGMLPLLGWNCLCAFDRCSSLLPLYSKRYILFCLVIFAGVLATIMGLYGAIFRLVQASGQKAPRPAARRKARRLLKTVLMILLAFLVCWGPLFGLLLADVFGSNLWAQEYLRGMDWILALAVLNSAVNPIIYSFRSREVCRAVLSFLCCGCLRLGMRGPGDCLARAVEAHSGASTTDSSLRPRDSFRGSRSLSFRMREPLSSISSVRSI
NPY Y2 blocker – blocks the human neuropeptide Y Y2 receptor | P49146 | NPY-Y2 expressing cells, antagonist mode | inhibition, % at 2.7 µM | actives 0.99% (n = 140,000); in the data active = inhibition above about 17%;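 also: 0% = vehicle with agonist challenge and 100% = reference antagonist with challenge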
S1P4 antagonist – antagonists of human S1P4 receptor; O95977; S1P4-expressing cells, antagonist mode, reporter read-out; inhibition, % at 4.98 µM; actives 0.26% (n = 220,000); in the data active = inhibition above about 29%;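 also: 0% = wells stimulated with agonist and 100% = vehicle wells without agonist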
NPY Y1 blocker – blocks the human neuropeptide Y Y1 receptor; P25929; HEK293-CNG Y1 cells, membrane potential fluorescence; NPY at EC95, then isoproterenol; inhibition, % at 3.6 µM; actives 1% (n = 200,000); AID 1040;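 active = inhibition above the campaign mean inhibition of all tested compounds plus 3 SD, cut at about 20% in these data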;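 also: 0% = DMSO wells given NPY plus isoproterenol and 100% = isoproterenol alone without NPY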
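Benchmarks – high control isoproterenol alone, low control NPY with isoproterenol · Material – HEK293 Y1/CNG channel cell line · Times – dye 3 h, compound 60 min room temperature, stimulation 45 min · Probe or stimulus – NPY (25 nM), isoproterenol (1 µM), Ro 20-1724 (25 µM) · Evaluation – % inhibition of NPY effect · Signal – fluorescence, membrane potential probe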
NPY-Y2 PAM-ag – human NPY-Y2 potentiation or agonism, primary screen | cells expressing NPY-Y2, potentiator/agonist read-out | actives 0.45% (n = 220,000) | AID 1359 | activation, % at 3.6 µM; in the data active = activation above about 27%;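 also: cells stimulated with NPY near EC25 plus isoproterenol at EC100; 0% = vehicle plus submaximal agonist and 100% = vehicle plus saturating agonist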
NPY1 antag ctr – human NPY-Y1 antagonism in NPY-Y2 counter-screen; shares compounds with NPY Y2 blocker; cell-based NPY-Y1 antagonism counterscreen; inhibition, % at 3.6 µM; actives 19% (n = 710); in the data active = inhibition above about 20%;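 also: cells challenged with NPY then isoproterenol with cAMP sensed through a CNG channel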
NPY-Y2 ant conf – confirmation of human neuropeptide Y receptor Y2 antagonists | shares compounds with NPY Y2 blocker | HEK293 NPY-Y2 CNG channel, membrane potential fluorescence | inhibition, % at 2.8 µM | actives 32% (n = 710) | AID 1257;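 active = mean inhibition of triplicate wells above the hit cutoff set in the primary screen, cut at about 17% in these data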;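 also: 0% = DMSO with NPY challenge and 100% = BIIE0246 high control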
Numbers without * were called inactive; . = no result shown. Compounds with a hit are over-represented: about 2.4% of the library has one in this group of screens.

SMILES	NPY-Y1 PAM-ag	S1P4 ag	NPY Y2 blocker	S1P4 antagonist	NPY Y1 blocker	NPY-Y2 PAM-ag	NPY1 antag ctr	NPY-Y2 ant conf
CCOC(=O)CSc1nc2cc(S(=O)(=O)Nc3ccccc3OC)ccc2o1	70*	-1	-1	-31	-2	45*	.	.
Cc1ccccc1C(=O)NNC(=O)CSc1nc2ccccc2c(=O)[nH]1	-17	0	.	4	.	4	.	.
Cc1cccc(-c2nnc3sc(-c4ccccc4C)nn23)c1	-40	1	19*	-5	7	-9	7	13
C/C(CC(=O)Nc1ccc(F)cc1)=N\NC(=O)Cc1csc(N)n1	-26	0	0	-4	-4	-10	.	.
O=C(COC(=O)c1n[nH]c2ccccc12)NC(=O)NCc1ccco1	28	0	3	-20	0	-1	.	.
O=[N+]([O-])c1ccc(-c2csc(Nc3ccccc3)[n+]2Cc2ccccc2)cc1	-4	-2	19*	-15	11	12	11	9
Cc1ccc(CNc2nc(C)nc3sc4c(c23)CCC4)cc1	-34	0	20*	-11	14	-32	27*	20*
O=S(=O)(NC1CCCCC1)c1ccc(N2CCOCC2)nc1	4	0	.	5	.	-12	.	.
COc1ccccc1C(c1nnnn1CCc1ccccc1)N1CCCCCC1 (configuration not stated)	7	-2	26*	4	15	1	6	4
C=C(C)CSc1nc2c(c(=O)[nH]c(=O)n2C)n1CCC(C)C	-8	-1	22*	-15	2	11	2	0
COc1ccc(NC(=O)c2n[nH]c(=O)c3ccccc23)cc1S(=O)(=O)N1CCCCC1	-18	0	27*	-5	4	-9	15	19*
COc1cccc(Oc2nnnn2-c2ccccc2)c1	12	0	1	-19	2	-7	.	.
CCOc1ccc(-n2cnnn2)cc1S(=O)(=O)NCCc1ccc(OC)c(OC)c1	-25	2	4	8	-7	-8	.	.
Cc1sc(-c2ccccn2)nc1OC(=O)c1ccc(Cl)c(Cl)c1	-2	1	5	-10	5	3	.	.
O=C(O)c1cccc(-n2cccc2/C=C/[N+](=O)[O-])c1	20	1	.	-3	.	9	.	.
CCOC(=O)NC(=O)c1cn(Nc2ccccc2C(F)(F)F)c(=O)[nH]c1=O	-4	0	.	7	.	5	.	.
O=C(Cc1ccc(Cl)cc1)Nc1ccc(NC(=O)c2ccccc2)cc1	22	1	21*	-7	11	10	0	2
COc1cc2c(cc1OC)C(C)N(C(=O)c1sc(-c3cnccn3)nc1C)CC2 (configuration not stated)	-13	0	.	3	.	-31	.	.
COc1ccc(NC(=O)C2CCC(C(C)(C)C)CC2)cc1S(=O)(=O)N1CCCCC1 (configuration not stated)	-26	-1	21*	-29	-1	1	6	3
CCN(CC)C(=O)CSc1nc(-c2ccc(C)cc2)nc2c1COC(C)(C)C2	2	-2	20*	4	7	6	5	4
COC(=O)/C(=C\c1ccc2c(c1)c1ccccc1n2C)NC(=O)c1ccccc1	13	0	2	-14	3	-5	.	.
Cc1ccc(N=C(NOC(=O)c2ccccc2)c2nonc2N)c(C)c1	-2	-3	25*	-7	9	-23	7	4
CCOC(=O)C1(CCc2ccccc2)CCN(C(=O)Cc2nonc2C)CC1	-5	-1	.	-11	5	-12	.	.
O=C(CSc1nc2ccccc2o1)c1ccc2c(c1)OCCO2	-28	0	22*	-17	9	-3	9	18*
Cc1ccc(CNC(=O)c2cn(C3CCCCC3)c(=O)c3c2c2ccccc2n3C)o1	-6	1	20*	-1	3	-3	5	4
SMILES	NPY-Y1 PAM-ag	S1P4 ag	NPY Y2 blocker	S1P4 antagonist	NPY Y1 blocker	NPY-Y2 PAM-ag	NPY1 antag ctr	NPY-Y2 ant conf
CCCCNC(=O)c1onc(CSc2ccccc2F)c1C(=O)O	-35	0	37*	8	16	-21	20	18*
O=Cc1ccc(OCC(=O)N2CCOCC2)cc1	4	1	.	-3	-5	-9	.	.
Cc1cc(C)n(-c2nnc(C)n2/N=C/c2ccccc2OCc2ccccc2Cl)n1	-4	-1	18*	-4	11	-3	20*	11
COc1ccc(/C=C\C(=O)c2c(O)ccc3c(C)cc(=O)oc23)cc1	-32	0	10	2	15	-26	.	.
CCOC(=O)CSc1nc2ccccc2c(=O)n1CC(C)C	-24	0	.	12	20*	-28	.	.
CCOC(=O)c1c(CNc2ccncc2)n(C)c2cc(Br)c(O)cc12	6	2	.	2	6	3	.	.
COc1ccc(-c2ccccc2)cc1NCc1ccc(OC)c(OC)c1	-19	0	1	-5	6	5	.	.
CC(=O)N1CN(C2CC(C)(C)NC(C)(C)C2)Cc2c1sc1c2CCCC1	-22	-3	4	1	0	-6	.	.
O=C(Nc1nnc(-c2cccs2)o1)c1cccc(F)c1	-20	-1	4	-1	1	-6	.	.
COc1ccc(C(=O)Nc2ccc3c(c2)nc(CN2CCCC2)n3C)cc1	-6	-2	.	-2	1	-26	.	.
COc1ccc(Cl)cc1N(C(C)C(=O)NC1CCCC1)S(C)(=O)=O (configuration not stated)	-9	-1	.	-15	-2	6	.	.
CC(C)COP(=O)(OCC(C)C)C(Nc1ccccc1)c1ccc2c(c1)OCO2 (configuration not stated)	-6	3	20*	-5	17	13	11	6
CC(N)=Nc1ccc([N+](=O)[O-])cc1	-9	0	-1	3	0	8	.	.
O=C(CN1CCCC1)N1CCCc2c1c(=O)oc1ccc(OCc3ccccc3)cc21	-39	-3	19*	6	17	-11	23*	28*
Cc1ccc(NC(=S)N2CCCCC2)cc1C	-10	0	.	-3	.	-16	.	.
Fc1ccc(Cn2nnnc2CN2CCN(C3CCCCC3)CC2)cc1	-21	2	20*	-7	18	-15	12	11
OC1(c2ccccc2)CCN(Cc2ccccc2)C2CCCCC21 (configuration not stated)	-27	-2	29*	1	18	-25	19	43*
CCCn1c(=O)c2ccccc2n2c(SCCOc3ccccc3F)nnc12	-30	-1	17*	-5	26*	-15	.	.
C=CCN1C(=Nc2cccnc2)SCC1(O)c1ccc(C)cc1 (configuration not stated)	-5	0	21*	-1	20	31	.	.
